Assay results from ChEMBL document CHEMBL4265954, “Discovery of potent liver-selective stearoyl-CoA desaturase-1 (SCD1) inhibitors, thiazole-4-acetic acid derivatives, for the treatment of diabetes, hepatic steatosis, and obesity” (Eur J Med Chem, 2018).
≈ marks a conversion by molar mass, not a printed value. Calls of active or inactive are those of the source. No cut-off for these calls is given here.

Columns and labels:
[1] = Oral bioavailability in C57BL/6J mouse at 10 mg/kg; type: ADME, organism-based; settings: in vivo
Procedure, shortened: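 Two male C57BL/6J mice per route, 10 mg/kg po and 1 mg/kg iv. Plasma concentration–time profiles gave Cmax, tmax, terminal half-life and AUC0-inf. Bioavailability was derived from the po and iv data.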

Mus musculus [2] = test: Ex vivo inhibition of SCD1 in C57BL/6J mouse eyelid assessed as residual activity at 10 mg/kg, po treated for 24 hrs followed by incubation with [14C]stearoyl-CoA substrate for 30 mins by TLC assay relative to control; type: organism-based
Procedure, shortened: (§1)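 Male 6-week-old C57BL/6J mice dosed orally as a suspension in 0.5% methylcellulose. Liver or eyelid was taken 6 or 24 h later and homogenized in 100 mM Tris-HCl pH 7.4 with 0.25 M sucrose. S9 was obtained at 10,000 × g, 4 °C. S9 was incubated with [14C]stearoyl-CoA, NADH, MgCl2 and cytochrome b5 at room temperature, 10 min for liver and 30 min for eyelid. Lipids were saponified and run on AgNO3 TLC to quantify stearate and oleate. Result is % of vehicle control.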

Mus musculus [3] = test: Ex vivo inhibition of SCD1 in C57BL/6J mouse liver assessed as residual activity at 10 mg/kg, po treated for 6 hrs followed by incubation with [14C]stearoyl-CoA substrate for 10 mins by TLC assay relative to control; type: functional; procedure, shortened: as §1
Mus musculus [4] = test: Ex vivo inhibition of SCD1 in C57BL/6J mouse liver assessed as residual activity at 0.1 mg/kg, po treated for 24 hrs followed by incubation with [14C]stearoyl-CoA substrate for 10 mins by TLC assay relative to control; type: functional; procedure, shortened: as §1
Mus musculus [5] = test: Ex vivo inhibition of SCD1 in C57BL/6J mouse eyelid assessed as residual activity at 10 mg/kg, po treated for 6 hrs followed by incubation with [14C]stearoyl-CoA substrate for 30 mins by TLC assay relative to control; type: organism-based; procedure, shortened: as §1
Mus musculus [6] = test: Ex vivo inhibition of SCD1 in C57BL/6J mouse eyelid assessed as residual activity at 1 mg/kg, po treated for 6 hrs followed by incubation with [14C]stearoyl-CoA substrate for 30 mins by TLC assay relative to control; type: organism-based; procedure, shortened: as §1
Mus musculus [7] = test: Ex vivo inhibition of SCD1 in C57BL/6J mouse liver assessed as residual activity at 1 mg/kg, po treated for 6 hrs followed by incubation with [14C]stearoyl-CoA substrate for 10 mins by TLC assay relative to control; type: functional; procedure, shortened: as §1
Mus musculus [8] = test: Ex vivo inhibition of SCD1 in C57BL/6J mouse liver treated orally for 6 hrs followed by incubation with [14C]stearoyl-CoA substrate for 10 mins by TLC assay; type: functional, organism-based; procedure, shortened: as §1
Mus musculus [9] = test: Ex vivo inhibition of SCD1 in C57BL/6J mouse eyelid treated orally for 6 hrs followed by incubation with [14C]stearoyl-CoA substrate for 30 mins by TLC assay; type: organism-based; settings: po; procedure, shortened: as §1
Mus musculus [10] = test: Ex vivo inhibition of SCD1 in C57BL/6J mouse liver assessed as residual activity at 10 mg/kg, po treated for 24 hrs followed by incubation with [14C]stearoyl-CoA substrate for 10 mins by TLC assay relative to control; type: functional; procedure, shortened: as §1
Stearoyl-CoA desaturase = biological target: T1, Stearoyl-CoA desaturase (Homo sapiens, UniProt O00767); test: Inhibition of recombinant human SCD1 expressed in baculovirus expression system assessed as reduction in [3H]H2O production using stearoyl [9,10-3H]CoA as substrate in presence of NADH incubated for 30 mins by scintillation counting method
T1 sequence (O00767 whole entry): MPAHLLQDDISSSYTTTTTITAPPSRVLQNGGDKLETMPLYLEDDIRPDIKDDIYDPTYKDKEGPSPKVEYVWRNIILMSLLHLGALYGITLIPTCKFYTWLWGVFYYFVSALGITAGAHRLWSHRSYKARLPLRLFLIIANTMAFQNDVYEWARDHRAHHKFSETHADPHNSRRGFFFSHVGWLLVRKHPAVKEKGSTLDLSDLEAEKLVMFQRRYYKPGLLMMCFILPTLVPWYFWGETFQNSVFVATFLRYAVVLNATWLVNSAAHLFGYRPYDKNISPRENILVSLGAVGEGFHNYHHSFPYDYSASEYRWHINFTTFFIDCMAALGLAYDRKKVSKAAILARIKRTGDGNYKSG
Procedure, shortened: (§2)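 Desaturation of [9,10-3H]stearoyl-CoA measured as released [3H]H2O. Water was separated from charcoal-adsorbed substrate by filtration and counted by scintillation. Remaining activity = (compound − background)/(control − background). DMSO wells served as control and pre-stopped wells as background. IC50 was interpolated from the two points bracketing 50%.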

[11] = biological target: Acyl-CoA (8-3)-desaturase (Homo sapiens, UniProt O60427); test: Inhibition of delta-5 fatty acid desaturase (unknown origin)
Mus musculus [12] = test: Ex vivo inhibition of SCD1 in C57BL/6J mouse eyelid assessed as residual activity at 1 mg/kg, po treated for 24 hrs followed by incubation with [14C]stearoyl-CoA substrate for 30 mins by TLC assay relative to control; type: organism-based; procedure, shortened: as §1
Mus musculus [13] = test: Ex vivo inhibition of SCD1 in C57BL/6J mouse eyelid assessed as residual activity at 100 mg/kg, po treated for 24 hrs followed by incubation with [14C]stearoyl-CoA substrate for 30 mins by TLC assay relative to control; type: organism-based; procedure, shortened: as §1
[14] = Apparent permeability of the compound in human Caco2 cells; type: ADME, cell-based; settings: Caco-2
Mus musculus [15] = test: Ex vivo inhibition of SCD1 in C57BL/6J mouse liver assessed as residual activity at 1 mg/kg, po treated for 24 hrs followed by incubation with [14C]stearoyl-CoA substrate for 10 mins by TLC assay relative to control; type: functional; procedure, shortened: as §1
Acyl-CoA desaturase 1 = biological target: T2, Acyl-CoA desaturase 1 (Mus musculus, UniProt P13516); test: Inhibition of mouse liver microsome SCD assessed as reduction in [3H]H2O production using stearoyl [9,10-3H]CoA as substrate in presence of NADH incubated for 30 mins by scintillation counting method; type: microsomes; procedure, shortened: as §2
T2 sequence (P13516 whole entry): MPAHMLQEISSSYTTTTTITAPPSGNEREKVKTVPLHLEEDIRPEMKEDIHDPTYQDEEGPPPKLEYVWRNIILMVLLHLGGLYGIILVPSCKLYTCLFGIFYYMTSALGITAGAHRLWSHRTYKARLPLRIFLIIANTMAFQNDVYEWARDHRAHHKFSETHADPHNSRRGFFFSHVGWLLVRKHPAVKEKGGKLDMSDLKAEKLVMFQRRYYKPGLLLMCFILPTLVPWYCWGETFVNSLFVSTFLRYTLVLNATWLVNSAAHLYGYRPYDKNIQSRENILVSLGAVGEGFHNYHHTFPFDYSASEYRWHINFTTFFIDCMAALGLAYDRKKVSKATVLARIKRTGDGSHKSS

Mus musculus [16] = test: Ex vivo inhibition of SCD1 in C57BL/6J mouse eyelid assessed as residual activity at 0.1 mg/kg, po treated for 24 hrs followed by incubation with [14C]stearoyl-CoA substrate for 30 mins by TLC assay relative to control; type: organism-based; procedure, shortened: as §1
[17] = AUC (0 to infinity) in C57BL/6J mouse at 10 mg/kg, po; type: ADME, organism-based; design: dose 10 mg/kg, time infinity, route oral; settings: in vivo
Mus musculus [18] = test: Antiobesity activity in high fat diet fed C57BL/6J mouse assessed as reduction in diet-induced body weight gain at 10 mg/kg, po administered as diet mixture for 43 days relative to control; type: functional
Procedure, shortened: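 C57BL/6J mice, individually housed, fed HFD for one month, then given HFD admixed with drug (0.0040% for 3 mg/kg/day, 0.0133% for 10 mg/kg/day) for 43 days, from 10 to 16 weeks of age. Chow-fed normal group as control. Body weight measured every 3–4 days. Mean ± SD, n=5–8. Dunnett's test versus HFD control.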

Mus musculus [19] = test: Ex vivo inhibition of SCD1 in C57BL/6J mouse eyelid assessed as residual activity at 0.1 mg/kg, po treated for 6 hrs followed by incubation with [14C]stearoyl-CoA substrate for 30 mins by TLC assay relative to control; type: organism-based; procedure, shortened: as §1
Mus musculus [20] = test: Ex vivo inhibition of SCD1 in C57BL/6J mouse liver assessed as residual activity at 0.1 mg/kg, po treated for 6 hrs followed by incubation with [14C]stearoyl-CoA substrate for 10 mins by TLC assay relative to control; type: functional; procedure, shortened: as §1
[21] = Solubility of the compound in PBS at pH 7.2; type: physicochemical

Sequence of Acyl-CoA (8-3)-desaturase (O60427 whole entry): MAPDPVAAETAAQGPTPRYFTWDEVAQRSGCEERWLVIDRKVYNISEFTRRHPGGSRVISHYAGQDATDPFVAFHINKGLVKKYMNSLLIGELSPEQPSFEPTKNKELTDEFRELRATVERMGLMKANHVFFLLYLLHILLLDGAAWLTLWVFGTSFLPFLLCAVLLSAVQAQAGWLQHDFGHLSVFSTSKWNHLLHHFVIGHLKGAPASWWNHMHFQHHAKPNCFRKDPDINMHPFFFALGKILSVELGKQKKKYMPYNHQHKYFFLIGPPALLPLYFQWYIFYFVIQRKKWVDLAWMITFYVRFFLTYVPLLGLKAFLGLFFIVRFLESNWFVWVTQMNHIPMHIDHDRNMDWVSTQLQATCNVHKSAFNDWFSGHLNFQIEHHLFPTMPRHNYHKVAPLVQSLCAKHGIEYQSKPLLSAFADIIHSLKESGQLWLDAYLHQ

bioavailability [1]: 15%
Activity (Mus musculus [2]): 4%
Activity (Mus musculus [5]): -2%
Activity (Mus musculus [6]): 41%
inhibition (INH) (Mus musculus [9]): Dose-dependent effect
IC50 (Stearoyl-CoA desaturase): 6.4 nM
IC50 [11]: > 30000 nM
Activity (Mus musculus [12]): 82%
Activity (Mus musculus [13]): 4%
Papp [14]: 12.7 ×10⁻⁶ cm/s
IC50 (Acyl-CoA desaturase 1): 3.8 nM
Activity (Mus musculus [16]): 100%
AUC(0-inf) [17]: 2.4 µM·h
Activity (Mus musculus [19]): 144%
solubility [21]: 2.4 µM (≈ 0.81 µg/mL)
SMILES: Cc1csc(NC(=O)c2ccc(CNc3ccccc3C)cc2)n1
Activity (Mus musculus [3]): 22%
Activity (Mus musculus [4]): 105%
Activity (Mus musculus [7]): 24%
inhibition (Mus musculus [8]): Dose-dependent effect
Activity (Mus musculus [10]): 109%
Activity (Mus musculus [15]): 120%
Activity (Mus musculus [18]): Active
Activity (Mus musculus [20]): 58%
